# Test results published in ChEMBL document CHEMBL4270654, “Identification of DK419, a potent inhibitor of Wnt/β-catenin signaling and colorectal cancer growth” (Bioorg Med Chem, 2018).
# The source made the active and inactive calls. The calls are words filed in the database; no cut-off is given here.
# Assays:
# CCD-841CoN [1] = assay: Stimulation of mitochondrial respiration in human CCD-841-CoN cells assessed as increase in oxygen consumption rate at 1 uM under basal conditions by polarographic analysis
# Homo sapiens [2] = species on record: Homo sapiens; assay: Inhibition of Wnt/beta-catenin signaling pathway in human SW480 whole cell lysate harboring APC mutation assessed as reduction in c-Myc protein expression at 5 uM after 18 hrs by Western blot analysis
# How it was run: (§1)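 CCRC240, HCT116 or SW480 cells were grown to 50–70% confluency and exposed 18 h to 5 μM compound in DMSO. Whole-cell lysates were blotted for c-Myc, cyclin D1 and survivin. Hypotonic cytosolic fractions, syringe-dispersed and centrifuged 120 min, were blotted for β-catenin and Axin2. β-Actin served as loading control.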
# [3] = AUC (0 to infinity) in NOD/SCID mouse at 200 mg/kg, po by LC-MS/MS-based non-compartmental extravascular input analysis; format: ADME, organism-based; set-up: dose 200 mg/kg, time infinity, route oral; conditions: in vivo
# Homo sapiens [4] = species on record: Homo sapiens; assay: Inhibition of Wnt/beta-catenin signaling pathway in human SW480 cells cytosol lysate harboring APC mutation assessed as reduction in beta-catenin protein expression at 5 uM after 18 hrs by Western blot analysis; format: cell-based
# How it was run: as §1
# Homo sapiens [5] = assay: Antitumor activity against human CRC240 cells xenografted in NOD/SCID mouse at 72 mg/kg, po administered 11 days and measured on day 4, 8 during compound dosing and day 11 post last dose; format: functional, organism-based
# How it was run: (§2)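 Minced CRC240 PDX tissue (150 mg/ml in PBS, 200 μl) implanted in flanks of NOD/SCID mice. At about 100 mm3 tumours, mice randomized and dosed orally once daily for 11 days. Vehicle: 10% 1-methyl-2-pyrrolidinone/90% PEG300, with dosing suspensions or solutions at […] or 0.2 mg/ml. Tumour size and body weight recorded on days 0, 4, 8 and 11. n = 3, two-tailed t-test versus vehicle.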
# [6] = AUC (0 to 24 hrs) in NOD/SCID mouse at 200 mg/kg, po by LC-MS/MS-based non-compartmental extravascular input analysis; format: ADME, organism-based; set-up: time < 24 hr, dose 200 mg/kg, route oral; conditions: in vivo
# Homo sapiens [7] = species on record: Homo sapiens; assay: Inhibition of Wnt/beta-catenin signaling pathway in human HCT116 cells cytosol lysate harboring beta-catenin mutation assessed as reduction in Axin2 protein expression at 5 uM after 18 hrs by Western blot analysis; format: cell-based
# How it was run: as §1
# Homo sapiens [8] = species on record: Homo sapiens; assay: Inhibition of Wnt/beta-catenin signaling pathway in human CRC240 whole cell lysate assessed as reduction in c-Myc protein expression at 5 uM after 18 hrs by Western blot analysis
# How it was run: as §1
# SW948 = assay: Antiproliferative activity against human SW948 cells after 72 hrs by colorimetric MTS assay; format: functional, cell-based; conditions: SW948, 72 h
# How it was run: (§3)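 Cells plated at 5000 per well in their own media (Leibovitz's for SW948; McCoy's 5A for HT-29/HCT116; MEM for SW480; RPMI for CRC240/DLD-1) with 10% FBS. Exposed 72 h to compound, 0.001–10 μM or 0.04–10 μM, then colorimetric MTS read-out. […] CRC240 is a patient-derived xenograft line.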
# Mus musculus [9] = assay: Dose normalized AUC (0 to infinity) in NOD/SCID mouse at 200 mg/kg, po by LC-MS/MS-based non-compartmental extravascular input analysis; format: ADME, organism-based; conditions: in vivo
# Homo sapiens [10] = species on record: Homo sapiens; assay: Inhibition of Wnt/beta-catenin signaling pathway in human HCT116 cells cytosol lysate harboring beta-catenin mutation assessed as reduction in beta-catenin protein expression at 5 uM after 18 hrs by Western blot analysis; format: cell-based
# How it was run: as §1
# [11] = Inhibition of Wnt3A-stimulated Wnt/beta-catenin pathway in HEK293 cells transfected with p8xTOPFlash, Renilla luciferase plasmid pRL-TK and pLKO.1 after 6 hrs by Dual topflash luciferase reporter assay; format: cell-based; conditions: Homo sapiens, HEK293, 6 h
# How it was run: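 HEK293 cells stably carrying p8xTOPFlash, pRL-TK and pLKO.1 were grown overnight to confluence in MEM/10% FBS with 1 μg/ml puromycin. Wnt-3A conditioned medium (from L Wnt-3A cells) containing compound (0.04–10 μM) or DMSO was added for 6 h. Dual-luciferase was read, with the Wnt3A+DMSO signal set as 100%.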
# [12] = MRT in NOD/SCID mouse at 200 mg/kg, po by LC-MS/MS-based non-compartmental extravascular input analysis; format: ADME, organism-based; conditions: in vivo
# CCD-841CoN [13] = assay: Stimulation of mitochondrial respiration in human CCD-841-CoN cells assessed as increase in oxygen consumption rate at 1 uM in presence of rotenone and […] antimycin A by polarographic analysis; format: functional, cell-based
# How it was run: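 CCD841Co cells were plated at 8000 per well and attached overnight. OCR was measured on a Seahorse XFp analyzer under basal conditions after 1 μM compound or DMSO was added. This was followed by 1 μM oligomycin, 1 μM FCCP, then 0.5 μM rotenone plus antimycin A (Mito Stress Test). Data given as mean ± SD, n = 2.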
# HCT-116 = assay: Antiproliferative activity against human HCT116 cells after 72 hrs by colorimetric MTS assay; format: functional, cell-based; conditions: HCT-116, 72 h
# How it was run: as §3
# Homo sapiens [14] = species on record: Homo sapiens; assay: Inhibition of Wnt/beta-catenin signaling pathway in human HCT116 whole cell lysate harboring beta-catenin mutation assessed as reduction in cyclin D1 protein expression at 5 uM after 18 hrs by Western blot analysis
# How it was run: as §1
# Homo sapiens [15] = species on record: Homo sapiens; assay: Inhibition of Wnt/beta-catenin signaling pathway in human HCT116 whole cell lysate harboring beta-catenin mutation assessed as reduction in c-Myc protein expression at 5 uM after 18 hrs by Western blot analysis
# How it was run: as §1
# SW480 = assay: Antiproliferative activity against human SW480 cells after 72 hrs by colorimetric MTS assay; format: functional, cell-based; conditions: SW480, 72 h
# How it was run: as §3
# Homo sapiens [16] = species on record: Homo sapiens; assay: Inhibition of Wnt/beta-catenin signaling pathway in human SW480 whole cell lysate harboring APC mutation assessed as reduction in cyclin D1 protein expression at 5 uM after 18 hrs by Western blot analysis
# How it was run: as §1
# [17] = biological target: AMP-activated protein kinase, AMPK (Homo sapiens) (UniProt P54646+O43741+P54619+Q9UGJ0+Q9Y478+Q13131+Q9UGI9); assay: Induction of AMPK phosphorylation in human CCD-841-CoN cells at 0.1 to 10 uM after 2 hrs by Western blot analysis; format: cell-based
# How it was run: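 Colonic epithelial CCD841Co cells were seeded at 0.27 million per well on poly-D-lysine-coated wells and attached overnight. Medium was then switched to glucose-free DMEM with 2 mM pyruvate and 2 mM glutamine containing compound or DMSO. Whole-cell lysates were immunoblotted for phospho-Thr172 AMPK and total AMPK, with β-actin as loading control. Methods give 30 min exposure; legend gives 2 h.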
# Homo sapiens [18] = species on record: Homo sapiens; assay: Inhibition of Wnt/beta-catenin signaling pathway in human CRC240 whole cell lysate assessed as reduction in survivin protein expression at 5 uM after 18 hrs by Western blot analysis
# How it was run: as §1
# Homo sapiens [19] = species on record: Homo sapiens; assay: Inhibition of Wnt/beta-catenin signaling pathway in human SW480 whole cell lysate harboring APC mutation assessed as reduction in survivin protein expression at 5 uM after 18 hrs by Western blot analysis
# How it was run: as §1
# Mus musculus [20] = assay: Toxicity in NOD/SCID mouse xenografted with human CRC240 cells assessed as change in body weight at 72 mg/kg, po administered 11 days and measured on day 4, 8 during compound dosing and day 11 post last dose; format: organism-based; conditions: in vivo, 264 h
# How it was run: as §2
# Homo sapiens [21] = species on record: Homo sapiens; assay: Inhibition of Wnt/beta-catenin signaling pathway in human CRC240 whole cell lysate assessed as reduction in cyclin D1 protein expression at 5 uM after 18 hrs by Western blot analysis
# How it was run: as §1
# Homo sapiens [22] = species on record: Homo sapiens; assay: Inhibition of Wnt/beta-catenin signaling pathway in human CRC240 cells cytosol lysate assessed as reduction in beta-catenin protein expression at 5 uM after 18 hrs by Western blot analysis; format: cell-based
# How it was run: as §1
# [23] = Antiproliferative activity against human CRC240 cells after 72 hrs by colorimetric MTS assay; format: functional, cell-based
# How it was run: as §3
# Homo sapiens [24] = species on record: Homo sapiens; assay: Inhibition of Wnt/beta-catenin signaling pathway in human CRC240 cells cytosol lysate assessed as reduction in Axin2 protein expression at 5 uM after 18 hrs by Western blot analysis; format: cell-based
# How it was run: as §1
# HT-29 = assay: Antiproliferative activity against human HT-29 cells after 72 hrs by colorimetric MTS assay; format: functional, cell-based; conditions: HT-29, 72 h
# How it was run: as §3
# DLD-1 = assay: Antiproliferative activity against human DLD1 cells after 72 hrs by colorimetric MTS assay; format: functional, cell-based; conditions: DLD-1, 72 h
# How it was run: as §3
# Mus musculus [25] = assay: Apparent volume of distribution in NOD/SCID mouse at 200 mg/kg, po by LC-MS/MS-based non-compartmental extravascular input analysis; format: ADME, organism-based; conditions: in vivo
# [26] = biological target: Frizzled-1 (Homo sapiens) (UniProt Q9UP38); assay: Induction of GFP-tagged Fzd1 (unknown origin) internalization expressed in human U2OS cells at 12.5 after 6 hrs by confocal microscopic method; format: functional, cell-based
# How it was run: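 U2OS cells stably expressing Fzd1-GFP were grown 24 h in confocal dishes and then treated 6 h at 37 °C with 12.5 μM compound, DMSO as control. Cells were fixed in 4% paraformaldehyde and imaged by confocal microscopy (488 nm excitation). Internalization was scored as intracellular green punctate vesicles.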
# Homo sapiens [27] = species on record: Homo sapiens; assay: Inhibition of Wnt/beta-catenin signaling pathway in human SW480 cells cytosol lysate harboring APC mutation assessed as reduction in Axin2 protein expression at 5 uM after 18 hrs by Western blot analysis; format: cell-based
# How it was run: as §1
# Homo sapiens [28] = species on record: Homo sapiens; assay: Inhibition of Wnt/beta-catenin signaling pathway in human HCT116 whole cell lysate harboring beta-catenin mutation assessed as reduction in survivin protein expression at 5 uM after 18 hrs by Western blot analysis
# How it was run: as §1
# Frizzled-1 (Homo sapiens), sequence (Q9UP38 70-647 limits assumed): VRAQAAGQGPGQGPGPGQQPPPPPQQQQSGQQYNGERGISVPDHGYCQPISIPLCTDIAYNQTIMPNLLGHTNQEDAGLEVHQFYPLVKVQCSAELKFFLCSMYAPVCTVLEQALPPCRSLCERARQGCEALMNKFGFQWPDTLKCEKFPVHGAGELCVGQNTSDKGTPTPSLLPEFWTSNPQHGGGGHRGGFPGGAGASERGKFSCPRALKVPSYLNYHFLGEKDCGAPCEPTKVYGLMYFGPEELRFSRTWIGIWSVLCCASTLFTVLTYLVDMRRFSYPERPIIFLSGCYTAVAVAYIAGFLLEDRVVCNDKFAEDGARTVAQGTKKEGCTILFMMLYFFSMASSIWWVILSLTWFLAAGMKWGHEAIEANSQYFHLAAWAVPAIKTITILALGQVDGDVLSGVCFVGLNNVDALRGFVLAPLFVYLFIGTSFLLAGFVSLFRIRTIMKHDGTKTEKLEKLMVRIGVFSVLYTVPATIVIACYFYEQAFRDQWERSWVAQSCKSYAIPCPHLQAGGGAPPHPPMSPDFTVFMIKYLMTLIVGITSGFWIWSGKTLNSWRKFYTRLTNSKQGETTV
compound,measurement,setting,value
O=C(Nc1ccc([N+](=O)[O-])cc1Cl)c1cc(Cl)ccc1O [NICLOSAMIDE],Activity,CCD-841CoN [1],Active
same,inhibition,Homo sapiens [2],Active
same,AUC(0-inf),[3],1020 ng·h/mL
same,inhibition,Homo sapiens [4],Active
same,Activity,Homo sapiens [5],Active
same,AUC(0-t) at 24 h,[6],1010 ng·h/mL
same,inhibition,Homo sapiens [7],Active
same,inhibition,Homo sapiens [8],Active
same,IC50,SW948,0.11 µM
same,AUC/dose,Mus musculus [9],0.005 µg·h/mL
same,inhibition,Homo sapiens [10],Active
same,IC50,[11],0.45 µM
same,MRT,[12],6.8 h
same,Activity,CCD-841CoN [13],inactive
same,IC50,HCT-116,0.41 µM
same,inhibition,Homo sapiens [14],Active
same,inhibition,Homo sapiens [15],Active
same,IC50,SW480,0.98 µM
same,inhibition,Homo sapiens [16],Active
same,Activity,[17],Active
same,inhibition,Homo sapiens [18],Active
same,inhibition,Homo sapiens [19],Active
same,Activity,Mus musculus [20],Non-Toxic
same,inhibition,Homo sapiens [21],Active
same,inhibition,Homo sapiens [22],Active
same,IC50,[23],0.89 µM
same,inhibition,Homo sapiens [24],Active
same,IC50,HT-29,0.13 µM
same,IC50,DLD-1,2.39 µM
same,Vz,Mus musculus [25],0.9 L/kg
same,Activity,[26],Active
same,inhibition,Homo sapiens [27],Active
same,inhibition,Homo sapiens [28],Active
